# This is a sample that favours compounds with a hit; in the whole collection about 2% have one here.
# Arrestin-AP2 inh = blocks beta-arrestin peptide binding to AP2 adaptin; FITC-arrestin peptide / GST-AP2 beads, flow cytometry; AP2 beta2 appendage carries R879A mutation; inhibition, % at 10 µM; 0.31% of 340,000 active; AID 504490;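 active means inhibition above a set limit, near 3 SD of compounds lacking own fluorescence, cut at about 54% in these data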;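 further: plate controls were DMSO wells for no effect and 5 µM unlabelled arrestin peptide for full effect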
#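 test system = AP2 appendage R879A on GSH beads | buffer or medium = PBS plus Tween 20 (0.05%) and BSA (0.1%) | incubation = 12 min plus 1 h, RT | detection = bead flow cytometry, FITC channel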
# Beta2AR agonist = agonists of human beta-2 adrenergic receptor inducing internalization | Am2.2-beta2AR cells, FAP receptor internalization, flow cytometry | AID 504454 | response, % (test concentration not listed) | P07550 | 0.43% of 340,000 active;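 active means response above a set limit, near 3 SD of response in nonfluorescent compounds, cut at about 42% in these data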
# Target sequence (P07550 whole entry, looked up): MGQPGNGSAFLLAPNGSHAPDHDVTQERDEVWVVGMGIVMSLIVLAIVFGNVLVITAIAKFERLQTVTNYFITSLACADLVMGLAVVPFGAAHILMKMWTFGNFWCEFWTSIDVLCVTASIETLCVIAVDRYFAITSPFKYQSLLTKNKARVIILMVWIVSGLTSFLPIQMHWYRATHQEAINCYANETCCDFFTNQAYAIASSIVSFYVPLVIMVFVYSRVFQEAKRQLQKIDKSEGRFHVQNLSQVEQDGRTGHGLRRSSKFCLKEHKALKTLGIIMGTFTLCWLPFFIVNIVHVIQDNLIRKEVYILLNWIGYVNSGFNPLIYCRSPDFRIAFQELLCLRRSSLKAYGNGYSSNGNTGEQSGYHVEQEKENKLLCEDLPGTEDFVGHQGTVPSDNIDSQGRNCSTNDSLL
# H9c2 TAG inh = triacylglycerol accumulation inhibition | H9c2 cells, Nile Red lipid (TAG) fluorescence; cells loaded with 200 µM oleic acid | inhibition, % at 12.5 µM | 0.66% of 230,000 active | AID 651582;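 active means pattern-corrected inhibition of lipid staining of at least 50% with the nuclear-stain viability signal not falling by more than 50%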;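 further: 0% = DMSO wells and 100% = triacsin C control wells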
# NTR1 agonist = activates human neurotensin receptor 1. P30989. NTR1-U2OS beta-arrestin-GFP spot imaging, agonist mode. activation, % at 20 µM. 0.17% of 330,000 active;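 active means activation at or above 40% of the spot to cytoplasm intensity ratio, with at least 20 cells analyzed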;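 further: 0% = DMSO without peptide and 100% = 100 nM NTR1 peptide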
# GRK2 aptamer HTS = inhibitors of human GRK2 displacing RNA aptamer | bead flow cytometry, FAM-aptamer displacement from GRK2 | inhibition of aptamer binding, % at 10 µM | 0.59% of 330,000 active | AID 488847;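 active means inhibition of aptamer binding above 40%, roughly 3 SD of noise, on plates passing a quality check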;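 further: median bead fluorescence of bound FAM aptamer so fluorescent compounds give negative values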
# Lipid droplet = hepatic lipid droplet formation modulation; AML12 mouse hepatocytes, oleate lipid droplets, BODIPY imaging; inhibition, % at 6.5 µM; 0.4% of 240,000 active; AID 1656;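 active means lipid droplet intensity inhibited by at least 50%, with more than 500 cells counted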
#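 Assay system: AML12 hepatocytes (mouse) / Also added: 100 µM oleic acid challenge / Times: overnight treatment with compound plus oleate / Detection: high-content imaging of BODIPY-stained droplets and DAPI nuclei / Evaluation: % inhibition of lipid droplet signal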
# * hit, by the source's call; x = no result shown.
SMILES,Arrestin-AP2 inh,Beta2AR agonist,H9c2 TAG inh,NTR1 agonist,GRK2 aptamer HTS,Lipid droplet
Cc1ccc([N+](=O)[O-])cc1NC(=O)c1cccnc1,8.0,-1.2,x,1.0,1.0,-2.3
CCOc1ccc(Nc2c3ccccc3nc3ccccc23)cc1,26.4,51.9*,-3.7,13.6,0.0,-81.7
COc1ccc(CCNC(=O)CCC(=O)N2CCOc3ccc(C)cc32)cc1OC,-1.9,6.8,13.2,1.3,0.0,-1.0
Cc1ccc(CN(Cc2ccccc2)C(=S)Nc2ccccc2C)o1,15.9,-7.0,-7.8,1.1,0.0,-12.7
C#CCN(C[C@@H]1[C@@H](OC(=O)NCc2ccccc2F)[C@@H](OC(=O)NCc2ccccc2F)Cn2c(=O)ccc(=O)n21)S(=O)(=O)c1ccc(C)cc1,x,x,69.3*,x,x,x
O=[N+]([O-])c1cc([N+](=O)[O-])c2cccnc2c1Oc1ccccc1O,17.7,50.8*,x,x,0.0,22.8
c1ccc(-c2cn3nc(-c4ccccc4)c(-c4ccccc4)nc3n2)cc1,42.2,-40.5,-0.2,-0.9,1.0,x
CCCCCCCCCCn1c2c(c(=N)c3c1CCC3)CCC2,4.7,13.0,-19.9,42.1*,0.0,x
c1ccc(CSC2=NNC(c3ccccn3)S2)cc1 (configuration not stated),0.9,3.3,66.5*,5.3,0.0,-37.4
COc1ccccc1CN1CC(C(=O)NCc2ccc(SC)cc2)CCC1=O (configuration not stated),-3.5,-10.1,x,0.3,x,0.6
COc1ccc(NC(=O)/C(Cl)=C(/Cl)S(=O)Cc2ccccc2)cn1 (configuration not stated),-2.9,50.1*,95.6*,1.3,0.0,-25.3
COc1cccc2sc(N(CCCN(C)C)C(=O)c3ccc(S(=O)(=O)N4CCc5ccccc5C4)cc3)nc12,-8.2,55.8*,x,3.5,0.0,-21.0
COC1=C(N)C(=O)c2nc(-c3nc(C(=O)O)c(C)c(-c4ccc(OC)c(OC)c4O)c3N)ccc2C1=O,x,x,x,2.4,66.0*,-38.5
CC(Oc1cccc2ccccc12)C(=O)N/N=C/c1cccnc1 (configuration not stated),28.3,-0.3,x,-0.8,0.0,-25.3
CC(C)COc1cccc(-c2cc(C(=O)N/N=C/c3ccncc3)c3ccccc3n2)c1,2.1,50.7*,-12.7,6.5,0.0,-20.5
CNC(=S)Nc1cccc(-c2cnc3ccccc3n2)c1,9.8,-0.5,x,1.4,0.0,-19.3
CCOC(=O)C1=C(C)N(c2ccccc2)C(=O)/C1=C\c1cccs1,4.0,91.2*,x,4.2,3.0,15.2
O=C(CSc1ncnc2ccccc12)NCC(=O)c1ccccc1,-20.7,-16.0,10.9,-1.6,1.0,17.2
CSCCC(NS(=O)(=O)c1ccccc1F)C(=O)NCC(c1ccc(F)cc1)N1CCOCC1 (configuration not stated),-2.1,0.9,2.1,1.6,0.0,x
O=C(Nc1ccon1)Nc1cc(Cl)ccc1Cl,20.7,-24.2,7.0,1.1,0.0,14.0
O=C(Nc1nc(-c2ccc(Cl)cc2Cl)cs1)C1CCCO1 (configuration not stated),15.8,5.3,x,3.4,2.0,53.7*
CC1CCN(C(=O)COc2ccc3ccccc3c2Br)CC1,22.9,-3.5,-12.7,2.7,0.0,-34.6
Cc1cc(C)c2c(=N)c3ccccc3n(CCCCCCCCn3c4ccccc4c(=N)c4c(C)cc(C)nc43)c2n1,10.6,63.1*,53.1*,x,x,x
CCCCc1nnc(NC(=O)CN(C)S(=O)(=O)c2ccc(C)cc2)s1,-11.2,-5.5,1.3,1.1,0.0,0.0
Cc1cc(C(=O)CSc2nnc(-c3cccc(F)c3)n2N)c(C)n1Cc1ccc2c(c1)OCO2,23.4,81.9*,3.6,2.0,0.0,-34.4
SMILES,Arrestin-AP2 inh,Beta2AR agonist,H9c2 TAG inh,NTR1 agonist,GRK2 aptamer HTS,Lipid droplet
COC(=O)C1C2OC(C(Br)C2Br)C1C(=O)OC (configuration not stated),x,x,-14.6,x,x,x
CCN(CC)CCNc1cc(C)nc2c1C(=O)C(=O)C=C2N1CCCCC1,14.7,10.2,81.9*,-1.7,8.0,26.8
CCC(C)c1ccccc1NC(=O)COC(=O)c1ccc2[nH]c3c(c2c1)CCCC3 (configuration not stated),46.5,-8.6,15.4,23.4,1.0,58.9*
CN(C)c1nc(Oc2ccc(N)cc2)nc(N(C)C)n1,3.5,76.7*,-11.2,-0.3,3.0,12.9
COc1ccc(C(=O)COc2ccc3ccc(=O)oc3c2)c(OC)c1,-16.1,51.2*,12.2,-0.3,0.0,7.1
Cc1cccc(C(=O)OCC(=O)N(C)CC(=O)Nc2ccc(Cl)c(C(F)(F)F)c2)c1,1.1,-10.6,-10.4,1.6,4.0,x
COc1cc(/C=N/NC(=O)C(=O)NCc2ccco2)cc(Br)c1O,38.5,-1.2,-9.4,1.4,2.0,x
O=c1c(Br)ccc(Br)cc1Br,29.2,70.0*,98.8*,x,x,x
N#CC(C#N)=C1C=CC=CN1/C(=C\c1ccccc1)C(=O)c1cccs1,x,87.7*,-4.3,-1.7,0.0,7.5
CN(c1ccccc1)S(=O)(=O)c1cccc(NC(=O)c2ccc3ncsc3c2)c1,-2.7,20.6,22.7,27.0,0.0,13.4
COc1ccc(CS(=O)(=O)/C(Cl)=C(/Cl)C(=O)Nc2ccc(OC)nc2)cc1,1.5,48.2*,80.7,0.6,0.0,2.6
COc1cc(-c2nnc3n2CCCCC3)cc(OC)c1OC,-18.0,-6.0,x,-1.3,1.0,12.6
CN1CCc2c(sc(NC(=O)c3ccc4ccccc4c3)c2C(N)=O)C1,30.5,-32.5,27.9,-0.8,3.0,-27.2
CC(C)c1ccc2c(c1)CCC1C(C)(CN)CCCC21C (configuration not stated),11.2,43.5*,x,x,0.0,23.9
CCOC(=O)N1CCC(NC(=S)Nc2ccc3nc(N4CCN(CC)CC4)cc(C)c3c2)CC1,6.0,50.2*,21.0,2.3,0.0,-5.9
CCOC(=O)c1cccc(N2C(=O)C3C(C2=O)C2C=CC3C23CC3)c1 (configuration not stated),2.7,-8.7,4.8,-1.6,4.0,-2.6
CCOC(=O)CS(=O)(=O)c1nc(-c2ccc(F)cc2)cc(C(F)(F)F)n1,12.7,103.6*,18.4,-1.5,0.0,-9.0
Cc1ccc(C)c(CSc2nc3[nH]ncc3c(=O)[nH]2)c1,8.4,-6.0,-1.8,0.1,3.0,2.4
CN(C)CCCn1c2c3ccccc3ccc2c2oc(=O)c3ccccc3c21,2.8,42.9*,77.8*,x,x,x
C[C@H](NC(=O)c1[nH]cnc1C(=O)Nc1ccc(CNC(=O)OC(C)(C)C)cc1)C(=O)OCc1ccccc1,13.0,47.7*,-1.2,31.6,2.0,8.0
COc1ccc(C(CNC(=O)c2cc(C)on2)N(C)C)cc1 (configuration not stated),-4.8,5.7,x,0.3,4.0,-2.6
C#CCOCCOCCOCCNc1nc(N2CCN(C(=O)CCCCCCCCCCNC(=O)Cn3cc(CCCCCN)nn3)CC2)nc(N2CCN(C(=O)CCCCCCCCCCNC(=O)[C@@H]([C@H](C)O)n3cc(C)nn3)CC2)n1,7.2,55.0*,-25.5,1.4,0.0,x
O=C(COc1cccc(C(F)(F)F)c1)NNC(=O)Cc1ccc(S(=O)(=O)N2CCOCC2)s1,-13.9,0.1,-1.6,0.8,4.0,x
COc1cccc(CNC(=O)CCNC(=O)c2ccccc2OC)c1,2.5,-0.4,x,0.4,3.0,-1.4
C=C(C)C(=O)Nc1ccc2c(c1)OCCOCCOCCO2,4.3,-6.2,6.9,-1.3,93.0*,3.4
